This is a sample that favours compounds with a hit; in the whole collection about 2.6% have one here.
PvdQ inh: blocks Pseudomonas aeruginosa PvdQ acylase activity; purified PvdQ acylase, fluorescence plate reader; inhibition, % at 10 µM; 340,000 compounds, 0.063% hits; AID 488965; in the data active means inhibition above about 30%, passing the limit was not always enough
dFosB act: mouse delta FosB homodimer activation | P13346 | purified delta FosB, TAMRA-CDK5 oligo fluorescence polarization; percent of positive-control signal above neutral wells | activation, % at 25 µM | 340,000 compounds, 0.99% hits;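 active means mean activation above about 17%, with every replicate also reaching it, limit read from the data, passing the limit was not always enough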
rRNA inh HTS: inhibitors of bacterial rRNA selective over humanized ribosomes. E. coli WT GFP vs humanized-ribosome RFP mutants, fluorescence, 24 h; hits give low values; DMSO median 0, no signal -100. GFP signal change (wild-type ribosome), % (concentration not given with the values). 350,000 compounds, 1.6% hits. AID 720706;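 active means significant combined selectivity score with lowered wild-type GFP, culture density cut under 30%, mutant RFP and density less affected; inactive means any of these conditions unmet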
Xi reactivation: reactivates the inactive X chromosome in mouse fibroblasts. 360,000 compounds, 0.055% hits. activation, % at 7.58 µM. XiGFP mouse fibroblasts, % GFP-positive cells imaging, 3 d; cells co-treated with 5-aza-dC sensitizer; scaled so ellipticine positive control = 100%;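 active means mean normalized replicate activation at least 10% and every replicate at or above 10%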
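Material: SV40-immortalized XiGFP fibroblast cells, line 68-5-11 | Buffer or medium: DMEM containing 5-aza-dC | Dosing: One concentration, pinned | Times: 3 d treatment, 15 min room-temperature fixation | Controls: Ellipticine 6 µM positive control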
SR-BI DiI inh: mouse SR-BI HDL lipid transfer inhibition; ldlA[mSR-BI] CHO cells, DiI-HDL uptake fluorescence, 3 h; 320,000 compounds, 0.96% hits; inhibition, % at 12.5 µM; Q61009;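 active means mean replicate inhibition of at least 70% and a set share of replicates each scoring 70 or more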
Target sequence (Q61009 whole entry, looked up): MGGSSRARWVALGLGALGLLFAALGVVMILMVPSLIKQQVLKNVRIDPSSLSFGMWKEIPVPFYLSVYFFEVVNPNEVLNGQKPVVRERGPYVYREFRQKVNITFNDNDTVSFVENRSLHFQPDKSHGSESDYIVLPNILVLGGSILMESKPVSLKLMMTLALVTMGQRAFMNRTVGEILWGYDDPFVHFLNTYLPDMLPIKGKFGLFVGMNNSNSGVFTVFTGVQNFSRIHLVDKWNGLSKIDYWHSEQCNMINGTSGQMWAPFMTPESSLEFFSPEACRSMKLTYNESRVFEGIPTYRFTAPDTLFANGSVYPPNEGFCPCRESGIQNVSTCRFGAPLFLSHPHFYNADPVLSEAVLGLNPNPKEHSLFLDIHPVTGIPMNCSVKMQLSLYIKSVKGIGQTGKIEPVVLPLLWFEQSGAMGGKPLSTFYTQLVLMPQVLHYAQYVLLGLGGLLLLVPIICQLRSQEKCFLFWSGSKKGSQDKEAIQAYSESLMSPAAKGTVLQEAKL
SR-BI DiI-HDL act: enhances SR-BI lipid uptake from DiI-HDL; AID 504775; activation, % at 12.5 µM; 320,000 compounds, 0.096% hits; CHO ldlA[mSR-BI] cells, DiI-HDL uptake fluorescence, 3 h; 100 = double the neutral-control signal;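 active means mean replicate activation of at least 60% and every replicate at or above 60%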
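Test system: SR-BI-overexpressing, LDLR-lacking CHO cells; Also added: labelled HDL, 10 µg/mL; Measured by: bottom-read cell fluorescence after medium removal, ex 550/em 595 nm; Timing: 3 h uptake period with compound, 37 °C; Buffer or medium: F12, 0.5% BSA, 25 mM HEPES; Doses: single compound concentration, delivered by pin transfer.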
Hits are given with their value; i = inactive; nt = not tested or not shown.

SMILES | PvdQ inh | dFosB act | rRNA inh HTS | Xi reactivation | SR-BI DiI inh | SR-BI DiI-HDL act
Cc1ccccc1CN1[C@@H](Cc2ccccc2)COCCS1(=O)=O | i | i | nt | i | i | i
COc1cccc(-c2ccc3c(c2)O[C@@H](CN(C)C(=O)C2CC2)[C@H](C)CN([C@H](C)CO)S3(=O)=O)c1 | nt | nt | i | i | nt | nt
C/C(=N\NC(=O)c1c(Cl)c(C)nn1C)c1ccc(NC(=O)C2CCC2)cc1 | i | i | i | i | i | i
O=C(NCCCCc1ccccc1)c1ccccc1Br | nt | nt | -36 | i | nt | nt
Nc1ccc2ncccc2c1N | i | i | nt | i | i | i
Cc1ccccc1CC1(CO)CCCN(Cc2nc(-c3cccs3)oc2C)C1 (stereo unspecified) | i | i | -25.1 | i | i | i
Clc1ccc(/C=C\c2nccc3c2[nH]c2ccccc23)cc1 | i | 27.0 | -24.9 | i | i | i
CN1OC[C@@H]2CN(S(=O)(=O)c3ccccc3)[C@H](c3ccc(N4CCCCC4)cc3)C[C@@H]21 | nt | nt | i | i | nt | nt
CCN(CC)c1nc(SCCOC(=O)Nc2ccccc2)nc(N(CC)CC)n1 | i | i | i | nt | 87 | i
C/C(CCC1CC(C)(C)OC1=O)=N\NC(N)=S (stereo unspecified) | i | i | i | i | 72 | i
O=[N+]([O-])c1cccc(-c2nc3ccc([N+](=O)[O-])cc3[nH]2)c1 | i | i | i | i | i | i
O=C(NC(=S)Nc1ccccc1N1CCOCC1)c1cccc([N+](=O)[O-])c1 | i | i | i | i | i | i
COc1cc2nc(Nc3ccc(F)cc3)nc(N)c2cc1OC | i | 21 | -16 | i | i | i
Cc1cccc(NC(=O)CCS(=O)(=O)c2cccc3nsnc23)c1C | i | i | nt | nt | i | 70
Cc1cc(C(=O)COc2cc(F)ccc2[N+](=O)[O-])c(C)n1C1CC1 | i | i | -29.0 | i | i | i
COc1ccc(/C=C\c2onc(C)c2S(=O)(=O)N2CCC(C(=O)NCc3ccco3)CC2)cc1 | i | i | i | 11.0 | nt | nt
O=C(NC1CCS(=O)(=O)C1)c1ccc(S(=O)(=O)N2CCCC2)cc1 (stereo unspecified) | i | i | i | i | i | i
Cn1c(SCc2cccc(C(F)(F)F)c2)nnc1-c1ccco1 | i | i | nt | nt | i | 164.0
CCc1ccc(NC2=CC(=O)C(=O)c3ccccc32)cc1 | i | i | -24 | i | i | i
O=C(Nc1cccc(Cl)c1)N1C[C@@H]2[C@H](c3ccccc31)[C@H](CO)N2C(=O)c1cccnc1 | nt | nt | -20 | i | nt | nt
O=C(Nc1ccccc1Cl)N1C[C@@H]2[C@H](c3ccccc31)[C@@H](CO)N2Cc1ccccc1 | nt | nt | i | i | nt | nt
C=CCNC(=O)NC(=O)COC(=O)[C@H](C)NS(=O)(=O)c1c(C)c(C)cc(C)c1C | i | i | i | i | nt | nt
O=C(N/N=C/c1ccccc1Br)c1cccc(S(=O)(=O)N2CCOCC2)c1 | i | i | i | i | 79.5 | i
Cc1ccc(C(=O)Nc2ccc(Br)c(C(F)(F)F)c2)cc1 | i | i | nt | nt | 72 | i
CC1CCN(CCCn2c(=S)[nH]c3c(sc4ccccc43)c2=O)CC1 | i | i | i | i | i | i
SMILES | PvdQ inh | dFosB act | rRNA inh HTS | Xi reactivation | SR-BI DiI inh | SR-BI DiI-HDL act
COc1ccc(/C=N/Nc2nc3ccccc3[nH]2)c(OC)c1OC | i | i | -27 | i | i | i
Cc1cc(-n2c(SCC(=O)NCCC3=CCCCC3)nc3n[nH]c(C)c3c2=N)ccc1Cl | i | i | i | i | i | i
CCN(CC(=O)NC(=O)NCc1ccccc1)Cc1ccccc1 | i | i | -23 | i | i | i
O=C(C[n+]1ccc(CCSc2ccc(F)cc2)cc1)c1ccccc1 | i | 85.3 | nt | nt | i | i
O=c1[nH]nc(SC2CCCCC2)c(=O)[nH]1 | i | i | i | i | i | i
CC1CCCC(NC(=O)COC(=O)Cc2ccc(Cl)cc2)C1C (stereo unspecified) | i | i | i | i | i | nt
COc1ccc(NC(=O)NCc2ccco2)c(OC)c1 | i | i | i | i | i | i
C=C1[C@@H](O)[C@H](Cc2ccccc2)N(Cc2ccccc2Br)S1(=O)=O | i | i | -23.0 | i | i | i
COc1ccc(CCC(=O)NNC(=S)NCc2ccc(F)cc2)cc1 | i | i | -29.1 | i | i | i
C[C@@H]1CN([C@@H](C)CO)C(=O)Cc2cc(NC(=O)Nc3ccc(C(F)(F)F)cc3)ccc2O[C@@H]1CN(C)S(=O)(=O)c1ccccc1 | nt | nt | i | i | nt | nt
CC(=O)c1ccc(NC(=S)Nc2ccc(Br)c(Cl)c2)cc1 | i | i | i | i | i | i
O=C(Nc1cccc(-c2cc3ccccc3oc2=O)c1)c1ccc(Br)o1 | i | i | i | nt | i | i
CN1CCN(CC(O)COC(c2ccc(Cl)cc2)c2ccc(Cl)cc2)CC1 (stereo unspecified) | i | 22.0 | i | i | i | i
CCCc1[nH]n(-c2nc3ccccc3s2)c(=O)c1C=NCCN1CCOCC1 | i | i | nt | nt | i | i
CCOC(=O)CN(C)Cc1cn(C)nc1-c1ccc(Oc2ccccc2)cc1 | i | i | -19.5 | i | i | i
Oc1ccc(N=Nc2c(O)ccc3ccccc23)cc1 | i | i | i | nt | i | i
C[C@H]1CN([C@@H](C)CO)C(=O)c2cc(NS(=O)(=O)c3cn(C)cn3)ccc2O[C@H]1CN(C)Cc1ccc(C(=O)O)cc1 | nt | nt | i | i | nt | nt
O=C(N[C@@H]1C/C=C\C[C@H](CC(=O)N(CCO)Cc2ccccc2)C(=O)N[C@@H](Cc2ccccc2)COC1=O)OCC1c2ccccc2-c2ccccc21 | i | i | i | i | i | i
Cc1cc(Cl)ccc1NC(=O)COC(=O)c1cc([N+](=O)[O-])ccc1N1CCOCC1 | i | i | i | i | i | i
CCCCc1cc(=O)oc2cc(OC3CCCCC3=O)ccc12 (stereo unspecified) | i | i | i | i | i | i
O=C1CC(N(O)C2CC(=O)N(Cc3ccccc3)C2=O)C(=O)N1Cc1ccccc1 (stereo unspecified) | i | i | nt | nt | i | i
COc1ccc(Cn2c(SCc3cc(C)ccc3C)nc3cc(OC)c(OC)cc3c2=N)cc1 | i | 40.4 | nt | nt | i | i
CC1=C(C(=O)N2CCCC(N3CCN(c4cccc(Cl)c4)CC3)C2)OCCO1 (stereo unspecified) | i | i | i | i | i | i
COc1ccccc1N1CCN(C(=O)Nc2cccc(Cl)c2)CC1 | i | i | i | nt | i | i
COc1ccc(CN(C)Cc2c(O)ccc3cc(Br)ccc23)cc1OC | i | i | -23 | i | nt | nt
Oc1cc(O)cc(C=Cc2ccc(O)c(O)c2)c1 | nt | nt | -29 | i | nt | nt
CCc1nc2ccc(C(=O)NCCc3c[nH]c4ccccc34)cn2c1N(C)Cc1nccn1C | nt | nt | i | i | nt | nt
COC(=O)c1[nH]c(=O)c2ccccc2c1OCc1ccccc1 | i | i | nt | nt | i | 200
CCC(=O)N1CCN(c2ccc(NC(=O)c3ccc([N+](=O)[O-])o3)cc2Cl)CC1 | i | i | i | i | i | i
